An excerpt weighted towards active compounds, which were near 6.8% of everything screened.
Cdc25B inh – inhibitors of Cdc25B phosphatase catalytic domain, primary screen, biochemical, OMFP fluorescence; M-phase inducer phosphatase 2 (Homo sapiens), P30305; recombinant Cdc25B, OMFP fluorescence Ex485/Em525; inhibition, %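 (compounds tested at 10 µM final in the well)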; actives 0.1% (n = 65,000); AID 368, 2006; in the data active means inhibition above about 50%
M1 agonist – M1 muscarinic receptor agonists, primary screen, CHO-M1 cells, Fluo-4 calcium, agonist mode | Muscarinic acetylcholine receptor M1 | Fluo-4 calcium fluorescence; hits give high values | B-score at 10 µM | actives 3% (n = 64,000);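 active means fluorescence rise, raw or as B-score row- and column-corrected plate score, outside the 99.7% band of its plate's samples, either direction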
MKP-1 inh – MKP-1 phosphatase inhibitors, primary screen, biochemical, in vitro | AID 374, 2006 | inhibition, %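 (compounds tested at a single concentration somewhere between 10 and 100 µM)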 | actives 0.15% (n = 65,000) | recombinant MKP-1, OMFP hydrolysis fluorescence;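 active means inhibition above about 50%, limit read from the data; inconclusive means inhibition over screen mean plus 3 SD, below that limit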;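 further: 0% = DMSO max control wells and 100% = wells with enzyme stopped by NaOH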
Target sequence (P28562 whole entry, looked up): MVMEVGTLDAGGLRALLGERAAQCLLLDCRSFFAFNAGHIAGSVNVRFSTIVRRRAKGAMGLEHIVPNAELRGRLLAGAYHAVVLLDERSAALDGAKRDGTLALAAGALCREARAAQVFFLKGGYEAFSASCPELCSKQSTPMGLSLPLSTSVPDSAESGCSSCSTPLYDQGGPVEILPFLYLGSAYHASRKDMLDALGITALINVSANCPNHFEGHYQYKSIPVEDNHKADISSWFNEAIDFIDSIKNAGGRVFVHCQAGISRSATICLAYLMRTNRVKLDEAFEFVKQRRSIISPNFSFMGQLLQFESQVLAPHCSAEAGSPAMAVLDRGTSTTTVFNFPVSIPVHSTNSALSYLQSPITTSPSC
HER2 expr 66K – inhibitors of Her2 protein expression, primary screen, SKBR-3 cells, AlphaScreen, 66K library; SKBR-3 HER2 protein level, 18-24 h; hits give low values; actives 0.69% (n = 65,000); HER2 level % of control, % at 10 µM; Receptor tyrosine-protein kinase erbB-2 (Homo sapiens), P04626;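 active means HER2 level under 5% of the carrier-only control; inconclusive means no clear call, values can overlap the other calls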;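 further: 100% = DMSO carrier and 0% = 500 nM PU-H71 HSP90 inhibitor; lower value means stronger loss of Her2 protein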
M1 antagonist – antagonists of rat M1 muscarinic receptor | CHO-M1 cells, Fluo-4 calcium, ACh EC80 antagonist mode; hits give low values | B-score at 10 µM | Muscarinic acetylcholine receptor M1 (Rattus norvegicus), P08482 | AID 628, 2007 | actives 3.4% (n = 64,000);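 active means calcium fluorescence response, raw or row-and-column corrected B-score, differing from the plate sample mean either way at a set confidence level, mostly lower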
HEK293 NFkB inh – inhibitors of PMA/ionomycin-induced NF-kB reporter, primary screen, antigen receptor NF-kB inhibitor project, cell-based, HEK-293 luciferase reporter, luminescence | HEK-293 NF-kB luciferase reporter | AID 465, 2006 | actives 0.21% (n = 62,000) | inhibition, % at 3 µM;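 active means inhibition above the mean of all tested compounds plus 3 SD, cut at about 40% in these data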;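 further: 0% = stimulated DMSO wells and 100% = 10 µM reference inhibitor 5653914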
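Timing: 1 h pretreatment, 16 h stimulation, 37 °C; system: HEK-293 cells with stable firefly luciferase reporter driven by four HIV NF-kB elements; doses: 3 µM once, 0.30% DMSO; measured by: luciferase luminescence; control set: DMSO and 10 µM reference inhibitor; repeats: single test; reagent: PMA plus ionomycin mix as NF-kB-activating stimulus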
M1 ag confirm – rat M1 muscarinic receptor agonists, confirmation, CHO-M1 cells, Fluo-4 calcium, duplicate retest; fluorescence change (max-min) at 10 µM; AID 1488, 2009; Fluo-4 calcium fluorescence, agonist mode; actives lie on both sides; shares compounds with M1 agonist; actives 19% (n = 1,700);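 active means fluorescence change differs from the solvent-only DMSO control mean at a set confidence level in both duplicate runs; inconclusive means differs from solvent-only control mean in just one of two runs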;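 further: an EC20 dose of acetylcholine follows compound addition during the same imaging run; raw fluorescence intensity difference in instrument units with no normalization to controls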
M4 agonist ctr – agonist activity at rat M4 receptor, confirmation, counter-screen for M1 allosteric modulator project, cell-based, agonist mode; shares compounds with M1 agonist; actives 9% (n = 1,700); CHO M4/Gqi5 cells, Fluo-4 calcium fluorescence; actives lie on both sides; fluorescence change (max-min) at 10 µM;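 active means fluorescence change differing from the plate's solvent-only control wells at 99.7% confidence in both duplicates, whether higher or lower; inconclusive means differs from solvent controls in only one of two duplicates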
Numbers without * were called inactive; ? = inconclusive; nt = no result given.

SMILES | Cdc25B inh | M1 agonist | MKP-1 inh | HER2 expr 66K | M1 antagonist | HEK293 NFkB inh | M1 ag confirm | M4 agonist ctr
O=c1oc2c(CN3CCOCC3)c(O)ccc2c2c1CCC2 | -1 | -0.095 | -12 | 116 | 0.05 | 20 | nt | nt
CCCCOc1ccc(C(=O)N2CCC(C)CC2)cc1 | -18 | 0.67 | 5 | 91 | 0.084 | 6 | nt | nt
N#CC(C(=O)NCc1ccccc1)c1nc2ccccc2nc1N1CCCC1 (configuration not stated) | 0 | 177* | 26 | 98 | -17* | 15 | 1394* | 794*
Nc1c(C(=O)NC2CC2)c2nc3ccccc3nc2n1-c1ccc2c(c1)OCO2 | -1 | -0.54 | ? | 76 | -0.14 | 8 | nt | nt
CCOC(=O)Cn1c2ccc(OC)cc2c2nc3ccccc3nc21 | 8 | 19* | 1 | 97 | -0.2 | 20 | -10 | -21
O=C(CN1CCOCC1)NCCNC(=O)CN1CCOCC1 | 0 | 4.2* | 11 | 92 | 1 | 20 | ? | ?
O=C1CC(=O)N(Cc2cccs2)C(=O)N1 | -16 | -0.56 | 22 | 129 | 0.62 | 11 | nt | nt
Cc1ccc(Cl)cc1NC(=O)CC(O)(C(F)(F)F)C(F)(F)F | -16 | 11* | -18 | 34 | -2.5* | 16 | 16 | -3.4
Cc1cccc(NC(=O)C(NS(=O)(=O)c2ccc3c(c2)CCC(=O)N3)c2ccccc2)n1 (configuration not stated) | -3 | 0.0029 | 6 | 92 | 0.021 | 13 | nt | nt
Cc1ccc(N(C(C)C(=O)N2CCCCC2)S(C)(=O)=O)cc1C (configuration not stated) | 12 | 0.45 | 6 | 102 | -0.0044 | -4 | nt | nt
O=C(Nc1cccc(-c2nc3ncccc3o2)c1)c1cc2ccccc2o1 | 6 | 6* | 37 | 114 | -0.098 | -2 | -18 | ?
COc1ccc(C(c2nnnn2Cc2ccc(F)cc2)N2CCN(c3ccccc3)CC2)cc1 (configuration not stated) | -5 | 0.055 | -16 | 68 | 0.89 | 11 | nt | nt
CC(=O)NC1(C2CCCCC2=O)CCCCC1 (configuration not stated) | 2 | 3.6* | 6 | nt | 1.2 | 15 | -4 | -46
CCCSc1nnc(NC(=O)Nc2ccc(F)cc2)s1 | 28 | 3.4* | -26 | 56 | -0.88 | nt | -7.2 | -14
Cc1cc(C)cc(NC(=O)CSc2nnc(-c3ccccc3Br)o2)c1 | 5 | -0.56 | 2 | 83 | 0.46 | -7 | nt | nt
CCN1CCN(c2nc3c(C)cccn3c(=O)c2/C=C(\C#N)S(=O)(=O)c2ccc(C)cc2)CC1 | 18 | 9.7* | -9 | 124 | -0.53 | nt | ? | 40
Cc1cc(C)cc(OCC(=O)Nc2cccc(-c3nc4ncccc4o3)c2)c1 | -5 | 6.8* | 18 | 72 | -0.9 | 4 | -1.6 | -7.8
O=c1c2ccccc2nc(N2CCN(c3ccccc3)CC2)n1Cc1ccccc1 | -15 | -0.9 | -3 | 118 | -1.1 | 10 | nt | nt
c1ccc(N2CCN(c3nnc(Cc4cccnc4)c4ccccc34)CC2)nc1 | -5 | 3.6* | 25 | 82 | -2.9 | 19 | -12 | ?
Cc1ccc(C)c(N2CCN(C(=O)COc3cc(=O)n(C)c4ccccc34)CC2)c1 | -8 | 5.5* | 33 | 59 | 0.46 | 8 | -8.6 | -37
CCCc1nc(SCc2cccnc2)c2c(=O)n(C)c(=O)n(C)c2n1 | -11 | 2.6* | 0 | 80 | -1* | 4 | -25* | -81*
COC(=O)c1ccc(Cl)c(NC(=O)CN(c2ccc3c(c2)OCO3)S(C)(=O)=O)c1 | 2 | -0.79 | -5 | 85 | 0.0044 | 1 | nt | nt
CCOn1c(=O)c(-c2ccc(OC)cc2)[n+]([O-])c2ccccc21 | 4 | 5.2* | 28 | 47 | -0.89 | -4 | ? | -92
Cc1cccc(N2C(=O)CC(N(C(=O)c3ccco3)c3cccc(C)c3)C2=O)c1 (configuration not stated) | 17 | 0.64 | 7 | 67 | 0.25 | 8 | nt | nt
O=C(c1ccco1)[C@@H]1[C@@H]2C(=O)N(c3ccc(F)cc3)C(=O)[C@@H]2C2c3ccccc3C=CN21 (some centres not stated) | -5 | 3.8 | -2 | 111 | -0.11 | 8 | nt | nt
SMILES | Cdc25B inh | M1 agonist | MKP-1 inh | HER2 expr 66K | M1 antagonist | HEK293 NFkB inh | M1 ag confirm | M4 agonist ctr
CC(C)C(c1nnnn1C1CCCCC1)N1CCN(c2ncccn2)CC1 (configuration not stated) | -12 | 4.4* | -1 | 107 | 0.064 | 5 | -14 | -33
O=C(CCN1CCN(CCO)CC1)Nc1ccc(OCc2ccccc2)cc1 | -16 | -0.25 | -2 | 102 | -0.22 | 2 | nt | nt
Cc1ccc(/C=c2\sc3nc(-c4ccco4)nn3c2=O)o1 | 20 | 0.23 | 9 | 49 | 0.71 | -6 | nt | nt
COC(=O)c1ccccc1NC(=O)Cn1cnc2cc(C)c(C)cc21 | 0 | -2.8* | 9 | 79 | -0.43 | 11 | -3.3 | -26
COC(=O)c1ccc2c(c1)SC1=C(CCCC1=O)N2 | 1 | 11* | 6 | 84 | 0.63 | 12 | 55 | ?
O=C(O)c1cc(S(=O)(=O)Nc2ccc3c(c2)OCCO3)c(Cl)cc1Cl | -15 | -0.089 | -2 | 80 | 1.4 | 15 | nt | nt
COCCn1c(C)cc(C(=O)CSc2nc3ccccc3c(=O)[nH]2)c1C | -21 | -1.2 | -3 | 104 | -0.26 | -26 | nt | nt
N=c1c(C(=O)NC2CCCCC2)cc2c(=O)n3ccccc3nc2n1CCN1CCOCC1 | 7 | 0.61 | 1 | 91 | 0.2 | 14 | nt | nt
Cc1ccc(S(=O)(=O)N2CCN(S(C)(=O)=O)C2c2ccccc2)cc1 (configuration not stated) | 4 | 2.7* | -7 | 76 | 0.084 | 19 | -41* | ?
CC(C)c1ccccc1OCCNS(C)(=O)=O | 0 | 0.55 | 12 | 128 | 0.66 | 21 | nt | nt
COc1ccc2[nH]c(=O)c(CN(Cc3ccco3)Cc3nnnn3Cc3ccccc3)cc2c1 | 0 | -0.46 | -17 | 99 | -0.18 | 11 | nt | nt

Source: PubChem (several laboratories)
